Measurements: BindingDB's records for doi:10.1021/jm980495r (Institute of Mutagenesis and Differentiation, 1999)

What was measured:
B1 bradykinin receptor = biological target: T1, B1 bradykinin receptor (Rattus norvegicus, UniProt P97583); assay: Antagonistic activity against Bradykinin receptor B1 of rat ileum longitudinal smooth muscle.
T1 sequence (P97583 whole entry): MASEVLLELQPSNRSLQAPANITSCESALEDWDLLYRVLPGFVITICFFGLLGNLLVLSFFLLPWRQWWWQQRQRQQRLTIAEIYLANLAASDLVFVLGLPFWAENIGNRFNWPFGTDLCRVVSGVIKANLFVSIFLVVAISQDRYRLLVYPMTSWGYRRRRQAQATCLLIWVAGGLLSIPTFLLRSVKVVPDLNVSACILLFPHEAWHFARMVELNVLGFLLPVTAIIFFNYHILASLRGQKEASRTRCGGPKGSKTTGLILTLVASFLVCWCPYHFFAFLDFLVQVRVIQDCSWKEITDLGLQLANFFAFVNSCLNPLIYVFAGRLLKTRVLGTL
Method in brief: (§1)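 Rat ileum longitudinal muscle-myenteric plexus strips in oxygenated (95% O2/5% CO2) Krebs with indomethacin, guanethidine (3 μM each), chlorpheniramine, atropine (1 μM each). Cumulative desArg9-BK curves with thiorphan, bestatin, captopril (1 μM each); antagonist given 15 min before repeat curve at 1–10 μM. Contraction read-out; pA2 (dose ratio 2), mean ± SE of 4–15 experiments.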

B2 bradykinin receptor = biological target: T2, B2 bradykinin receptor (Cavia porcellus, UniProt O70526); assay: Antagonistic activity against Bradykinin receptor B2 of guinea pig ileum longitudinal smooth muscle.
T2 sequence (O70526 whole entry): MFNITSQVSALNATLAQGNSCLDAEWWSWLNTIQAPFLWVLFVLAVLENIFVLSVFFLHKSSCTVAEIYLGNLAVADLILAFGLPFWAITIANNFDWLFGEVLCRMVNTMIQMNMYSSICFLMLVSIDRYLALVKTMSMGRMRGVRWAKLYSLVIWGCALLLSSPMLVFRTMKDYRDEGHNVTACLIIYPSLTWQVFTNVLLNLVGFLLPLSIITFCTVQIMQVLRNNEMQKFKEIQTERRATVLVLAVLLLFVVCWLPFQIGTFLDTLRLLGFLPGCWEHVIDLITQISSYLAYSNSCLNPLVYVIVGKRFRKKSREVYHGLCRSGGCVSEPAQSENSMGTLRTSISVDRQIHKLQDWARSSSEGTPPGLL
Method in brief: as §1, with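 “Guinea pig” for “Rat”, “BK” for “desArg9-BK”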

Structure (SMILES)	Kd (B1 bradykinin receptor)	Kd (B2 bradykinin receptor)
N=C(N)NCCC[C@@H](N)C(=O)N[C@@H](CCCNC(=N)N)C(=O)N1CCC[C@H]1C(=O)N1CC(O)C[C@H]1C(=O)NCC(=O)N[C@H](C(=O)N[C@@H](CO)C(=O)N[C@@H](C(=O)N1C(C(=O)N[C@H](CCCNC(=N)N)C(=O)O)C[C@@H]2CCCC[C@@H]21)C1Cc2ccccc2C1)C1Cc2ccccc2C1 (some centres undefined) [B-9430]	19.9 nM	6.31 nM
N=C(N)NCCC[C@H](NC(=O)[C@H](CCCCN)NC(=O)[C@@H](N)CCCCN)C(=O)N1CCC[C@H]1C(=O)N1CC(O)C[C@H]1C(=O)NCC(=O)N[C@H](C(=O)N[C@@H](CO)C(=O)N[C@@H](C(=O)N1C(C(=O)O)C[C@@H]2CCCC[C@@H]21)C1Cc2ccccc2C1)C1Cc2ccccc2C1 (some centres undefined) [B-9858]	7.94 nM	3160 nM
